Data as given in ChEMBL document CHEMBL4049443, “Discovery of 2-[[2-Ethyl-6-[4-[2-(3-hydroxyazetidin-1-yl)-2-oxoethyl]piperazin-1-yl]-8-methylimidazo[1,2-a]pyridin-3-yl]methylamino]-4-(4-fluorophenyl)thiazole-5-carbonitrile (GLPG1690), a First-in-Class Autotaxin Inhibitor Undergoing Clinical Evaluation for the Treatment of Idiopathic Pulmonary …” (J Med Chem, 2017).
Calls of active or inactive are those of the source. No cut-off for these calls is given here.

Experiments:
[1] = Apparent elimination half life in C57BL/6Rj mouse at 3 mg/kg administered as single dose via oral gavage up to 24 hrs by LC-MS/MS analysis; type: ADME, organism-based; settings: in vivo, read-out: betat1/2(app) (converted)
How it was run: (§1)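 Female C57BL/6Rj mice, 4−5 weeks old, fasted, given one oral gavage in PEG 200/MC 0.5% (25/75 v/v) at 0.3, 1 or 3 mg/mL. Intracardiac blood under isoflurane at 1, 3, 6 and 24 h into Li-heparin; n = 3 per time point. Methanol precipitation, LC−MS/MS against an eight-level calibration curve (LLOQ 4 ng/mL).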

[2] = Oral bioavailability in mouse at 5 mg/kg; type: ADME, organism-based; settings: in vivo
Mus musculus [3] = assay: Anti-fibrotic activity in BML-induced pulmonary fibrosis C57BL/6 mouse model assessed as reduction in fibrosis with damage of pulmonary structure at 10 to 30 mg/kg, po administered bid with 7.5 hrs interval between 2 doses for 21 days relative to control; type: functional, organism-based
How it was run: (§2)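 Male C57Bl/6 mice, 11 weeks at delivery, anesthetized and given intranasal bleomycin 30 μg/50 μL; PBS controls. Oral dosing twice daily, 7.5 h apart, 10 mL/kg, from challenge day for 21 days: test agent in PEG 200/0.5% MC, pirfenidone in 0.5% CMC, vehicle controls; 14−24 mice per group. Lungs stained by Mallory method, scored 1–5 (Matsuse-modified Ashcroft) as mean of 10 low-power fields; group median, Mann−Whitney.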

Mus musculus [4] = assay: In vivo inhibition of ATX in C57BL/6Rj mouse assessed as time for maximum reduction in LPA 18:2 at 30 mg/kg administered as single dose via oral gavage by LC-MS/MS analysis; type: functional
How it was run: (§3)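 Same single-gavage mouse study (female C57BL/6Rj, PEG 200/MC 0.5% vehicle, n = 3, bled predose and at 1, 3, 6, 24 h); vehicle control group. Plasma (10 μL) precipitated with methanol containing LPA 17:0 internal standard. LPA 18:2 read by LC−MS/MS as peak-area ratio to LPA 17:0. % reduction = 100 − (LPA at time t / mean vehicle LPA at time t × 100).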

Mus musculus [5] = assay: In vivo inhibition of ATX in C57BL/6Rj mouse assessed as reduction in LPA 18:2 level in plasma at 3 mg/kg administered as single dose via oral gavage by LC-MS/MS analysis; type: functional; how it was run: as §3
[6] = Plasma concentration C57BL/6Rj mouse at 10 mg/kg administered as single dose via oral gavage after 24 hrs by LC-MS/MS analysis; type: ADME, organism-based; how it was run: as §1
[7] = Protein binding to rat plasma; type: ADME, cell-free; settings: read-out: PPB
[8] = AUC (0 to 24 hrs) in C57BL/6Rj mouse at 30 mg/kg administered as single dose via oral gavage by LC-MS/MS analysis; type: ADME, organism-based; set-up: dose 30 mg/kg, time < 24 hr, route oral; settings: in vivo; how it was run: as §1
[9] = Oral bioavailability in dog at 1 mg/kg; type: ADME, organism-based, Canis lupus familiaris; settings: in vivo
How it was run: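 Dog: from 1 mg/kg oral and intravenous doses. Clearance taken from the intravenous arm.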

[10] = AUC (0 to 24 hrs) in C57BL/6Rj mouse at 3 mg/kg administered as single dose via oral gavage by LC-MS/MS analysis; type: ADME, organism-based; set-up: time < 24 hr, dose 3 mg/kg, route oral; settings: in vivo; how it was run: as §1
Cytochrome P450 3A4 = Cytochrome P450 3A4 (Homo sapiens, UniProt P08684); assay: Time-dependent inhibition of human liver microsomes CYP3A4; type: ADME
Sequence of Cytochrome P450 3A4 (P08684 whole entry): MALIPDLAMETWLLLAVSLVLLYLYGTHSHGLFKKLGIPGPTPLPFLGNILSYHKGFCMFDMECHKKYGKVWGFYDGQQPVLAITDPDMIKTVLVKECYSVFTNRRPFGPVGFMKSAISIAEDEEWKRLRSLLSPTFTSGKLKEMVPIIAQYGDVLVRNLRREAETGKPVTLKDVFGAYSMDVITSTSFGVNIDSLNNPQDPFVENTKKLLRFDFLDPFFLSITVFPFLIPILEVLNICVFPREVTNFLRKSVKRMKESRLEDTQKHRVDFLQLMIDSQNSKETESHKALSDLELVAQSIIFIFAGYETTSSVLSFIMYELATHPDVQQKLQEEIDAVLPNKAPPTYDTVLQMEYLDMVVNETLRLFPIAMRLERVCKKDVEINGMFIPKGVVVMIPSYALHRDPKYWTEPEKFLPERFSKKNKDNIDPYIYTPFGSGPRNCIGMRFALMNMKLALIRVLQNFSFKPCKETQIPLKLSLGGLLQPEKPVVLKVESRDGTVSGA

[11] = Tmax in C57BL/6Rj mouse at 3 mg/kg administered as single dose via oral gavage up to 24 hrs by LC-MS/MS analysis; type: ADME, organism-based; settings: in vivo; how it was run: as §1
Mus musculus [12] = assay: Anti-fibrotic activity in BML-induced pulmonary fibrosis C57BL/6 mouse model assessed as reduction in fibrous area with severe distortion of lung structure at 10 to 30 mg/kg, po administered bid with 7.5 hrs interval between 2 doses for 21 days relative to control; type: functional, organism-based; how it was run: as §2
[13] = Oral bioavailability in rat at 5 mg/kg; type: ADME, organism-based; settings: in vivo
[14] = Cmax in C57BL/6Rj mouse at 30 mg/kg administered as single dose via oral gavage up to 24 hrs by LC-MS/MS analysis; type: ADME, organism-based; set-up: dose 30 mg/kg, route oral; settings: in vivo; how it was run: as §1
[15] = Protein binding to human plasma; type: ADME, cell-free; settings: read-out: PPB
Mus musculus [16] = assay: In vivo inhibition of ATX in C57BL/6Rj mouse assessed as reduction in LPA 18:2 level in plasma at 30 mg/kg administered as single dose via oral gavage by LC-MS/MS analysis; type: functional; how it was run: as §3
Autotaxin = Autotaxin (Rattus norvegicus, UniProt Q64610); assay: Inhibition of ATX in rat plasma assessed as reduction in LPA 18:2 production after 2 hrs by LC-MS/MS analysis
Mus musculus [17] = assay: Anti-fibrotic activity in BML-induced pulmonary fibrosis C57BL/6 mouse model assessed as reduction in fibrotic thickening of aveolar/bronchial walls at 10 to 30 mg/kg, po administered bid with 7.5 hrs interval between 2 doses for 21 days relative to control; type: functional, organism-based; how it was run: as §2
Mus musculus [18] = assay: Dose normalized Cmax in C57BL/6Rj mouse at 30 mg/kg administered as single dose via oral gavage up to 24 hrs by LC-MS/MS analysis; type: ADME, organism-based; settings: in vivo; how it was run: as §1
Mus musculus [19] = assay: In vivo inhibition of ATX in C57BL/6Rj mouse assessed as time for maximum reduction in LPA 18:2 at 10 mg/kg administered as single dose via oral gavage by LC-MS/MS analysis; type: functional; how it was run: as §3
[20] = Plasma concentration in C57BL/6Rj mouse at 3 mg/kg administered as single dose via oral gavage after 24 hrs by LC-MS/MS analysis; type: ADME, organism-based; how it was run: as §1
[21] = Plasma clearance in rat at 1 mg/kg, iv; type: ADME, organism-based

half-life [1]: 2.21 h | bioavailability [2]: 29% | concentration at 24 h [6]: 4 ng/mL | fraction unbound [7]: < 0.01 | AUC(0-t) at 24 h [8]: 101000 ng·h/mL | bioavailability [9]: 63% | AUC(0-t) at 24 h [10]: 5550 ng·h/mL | TDI (Cytochrome P450 3A4): Not Active | Tmax [11]: 3 h | bioavailability [13]: 37% | Cmax [14]: 21400 ng/mL | fraction unbound [15]: < 0.01 | IC50 (Autotaxin): 542 nM | Cmax/dose (Mus musculus [18]): 712 ng/mL/(mg/kg) | concentration at 24 h [20]: 1 ng/mL | clearance [21]: 11.5 mL/min/kg
Structure (SMILES): CCc1nc2c(C)cc(N3CCN(CC(=O)N4CC(O)C4)CC3)cn2c1N(C)c1nc(-c2ccc(F)cc2)c(C#N)s1 [ZIRITAXESTAT]
Activity (Mus musculus [3]): Active | Time (Mus musculus [4]): 3 h | inhibition in vivo at 3 mg/kg (Mus musculus [5]): 83.6% | Activity (Mus musculus [12]): Active | inhibition in vivo at 30 mg/kg (Mus musculus [16]): 95.2% | Activity (Mus musculus [17]): Active | Time (Mus musculus [19]): 3 h
